Sampled rows, rich in hits. Any-hit rate of the full collection: about 2.6%.
SENP8 block-1 = blocks human SENP8 cleavage of Nedd8 substrate. AID 602440. 0.64% of 360,000 active. Q96LD8. recombinant SENP8, Nedd8 substrate fluorescence. inhibition, % at 20 µM; in the data active = inhibition mostly above about 40%, no sharp cut-off; inactive = mostly below about 27%
SENP6 block = inhibitors of human SENP6 protease. Q9GZR1. Recombinant SENP6 catalytic domain, aminoluciferin luminescence. inhibition, % at 10 µM. 1.8% of 330,000 active;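 active = inhibition above about 50% at the single tested dose, limit read from the data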
SENP8 block-2 = inhibitors of human SENP8 protease. purified SENP8, Z-RLRGG-aminoluciferin cleavage, luminescence. AID 2540. 1.2% of 330,000 active. inhibition, % at 10 µM. Q96LD8; in the data active = inhibition above about 50%
Platelet DG rel = modulates dense granule release in human platelets. inhibition, %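 (compounds screened at 7.5 µM in platelet-rich plasma)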. human platelet-rich plasma, SFLLRN dense granule ATP release, luminescence. AID 1663. 0.22% of 300,000 active;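 active = mean replicate score, as percent of positive control, at or above 50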
SENP7 block = blocks the human protease SENP7. recombinant SENP7, Z-RLRGG-aminoluciferin luminescence, 40 min. 1.5% of 330,000 active. inhibition, % at 5 µM. Q9BQF6;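 active = inhibition above about 50% at the single test dose, limit read from the data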
SENP1 inh = SENP1 (human) catalytic domain inhibition; inhibition, % at 10 µM; AID 624204; Q9P0U3; recombinant SENP1 catalytic domain, CyPet-SUMO1-YPet FRET cleavage; 0.21% of 360,000 active;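 active = inhibition at least 30% at 10 µM, raw YFP signal under a set limit, fluorescence ratio 0.5 to 1.5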
Target sequence (Q9P0U3 419-644 limits assumed): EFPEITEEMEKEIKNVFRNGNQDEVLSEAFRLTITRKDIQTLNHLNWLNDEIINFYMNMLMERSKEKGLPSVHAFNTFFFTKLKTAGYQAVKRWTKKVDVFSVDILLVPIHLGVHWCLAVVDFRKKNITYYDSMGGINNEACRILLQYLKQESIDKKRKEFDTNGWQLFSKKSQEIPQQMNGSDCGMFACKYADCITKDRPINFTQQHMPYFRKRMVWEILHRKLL
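Material: hSENP1 catalytic domain, recombinant; medium: Tris pH 8 with BME, BSA, NP40 and catalase; compound: single concentration of 10 µM compound, 0.5% DMSO final; technique: FRET read of cyan and yellow fluorescence; timing: 50 min enzyme reaction, room temperature, light-protected; reagent: SFCypet-SUMO1-SFYpet substrate at 25 nM; control set: no-enzyme low, enzyme-DMSO high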
SENP8 conf = human SENP8 inhibition, confirmed; shares compounds with SENP7 block; Recombinant SENP8, Z-RLRGG-aminoluciferin luminescence, 60 min; inhibition, % at 12.5 µM; 40% of 6,200 active; AID 488912;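 active = mean inhibition across replicates above about 50%, limit read from the data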
SENP6 conf = human SENP6 inhibition, confirmed. shares compounds with SENP7 block. recombinant SENP6, Z-RLRGG-aminoluciferin luminescence. inhibition, % at 12.5 µM. 58% of 6,200 active. AID 488915
SENP7 conf = human SENP7 inhibition, confirmed. shares compounds with SENP7 block. recombinant SENP7, Z-RLRGG-aminoluciferin luminescence, 40 min. inhibition, % at 12.5 µM. 69% of 6,200 active. AID 488917
Casp3 select = caspase-3 inhibition (SENP selectivity assay); shares compounds with SENP7 block; purified caspase-3, Z-DEVD-aminoluciferin luminescence, 60 min; inhibition, % at 12.5 µM; 60% of 6,200 active;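 active = mean inhibition above about 50%, limit read from the data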
Target sequence (P42574 28-227 limits assumed): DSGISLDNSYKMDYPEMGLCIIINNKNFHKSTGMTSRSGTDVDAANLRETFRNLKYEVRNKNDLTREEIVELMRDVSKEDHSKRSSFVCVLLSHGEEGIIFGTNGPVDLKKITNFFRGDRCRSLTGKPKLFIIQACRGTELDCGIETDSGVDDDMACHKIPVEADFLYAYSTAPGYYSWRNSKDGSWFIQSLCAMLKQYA
SENP luc ctr = interferes with luciferase luminescence in SENP counter-screen; Pre-incubated SENP8/Z-RLRGG-aminoluciferin, luciferase luminescence interference; inhibition, % at 12.5 µM; 39% of 6,200 active; shares compounds with SENP7 block;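 active = mean inhibition above about 50% when retested at one dose, limit read from the data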
Each line names hits and unclear results; the compound was inactive in the other large screens (follow-up assays come after a bar, where shown).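 Rule for the calls, unless noted: active = mean inhibition above about 50% in the one-dose retest (limit read from the data); inactive = the rest.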

COCC(=O)N1C[C@H]2CON(C)[C@H]2C[C@H]1c1cccc(-c2ccccc2)c1	none (no result: SENP6 block, SENP8 block-2, Platelet DG rel, SENP7 block)
CN(C)S(=O)(=O)Oc1ccc(C(=O)Nc2cccc(Cl)c2)cc1	SENP6 block 58, SENP8 block-2 70, SENP7 block 75 | SENP8 conf 83 | SENP6 conf 82 | SENP7 conf 96 | Casp3 select 63 | SENP luc ctr 72
O=C(CSc1nnc(C2CC2)n1Cc1ccccc1)N1CCNC1=O	none (no result: Platelet DG rel)
O=C(O/N=C1\CCCc2ccccc21)c1ccc(F)cc1	SENP6 block 78.4, SENP8 block-2 72.0, SENP7 block 94.9 | SENP8 conf inactive | SENP6 conf 55.0 | SENP7 conf inactive | Casp3 select inactive | SENP luc ctr inactive
O=[N+]([O-])c1ccc2oc(-c3ccccc3)nc2c1	SENP7 block 76.8 | SENP8 conf inactive | SENP6 conf inactive | SENP7 conf inactive | Casp3 select inactive | SENP luc ctr inactive
CCOc1ccc2ccccc2c1/C=N/NC(=O)CNC(=O)Cc1ccccc1	none
Cc1noc(C)c1C(=O)OCC(=O)c1cc(C)n(Cc2ccccc2Cl)c1C	SENP6 block 68 | SENP8 conf inactive | SENP6 conf inactive | SENP7 conf inactive | Casp3 select inactive | SENP luc ctr inactive
Cc1cc(OCc2nc(-c3cccnc3)no2)c(C)cc1Br	none
COC(=O)c1sccc1NC(=O)Cc1ccc(Br)cc1	SENP6 block 59 | SENP8 conf 60 | SENP6 conf 56 | SENP7 conf inactive | Casp3 select inactive | SENP luc ctr inactive
COCCNC(=O)c1c(N)n(-c2ccccc2)c2nc3ccccc3nc12	SENP6 block 62 | SENP8 conf inactive | SENP6 conf inactive | SENP7 conf inactive | Casp3 select inactive | SENP luc ctr inactive
COc1ccc(NC(=O)C(=O)NCC2CCCN2S(=O)(=O)c2cc(C)ccc2C)cc1 (stereo unspecified)	none
Cc1cccnc1Nc1nc(-c2ccc(O)cc2)cs1	SENP6 block 93, SENP8 block-2 96, SENP7 block 94 | SENP8 conf 96 | SENP6 conf 98 | SENP7 conf 102 | Casp3 select 89 | SENP luc ctr 97
O=C1C(C=Nc2ccccc2)=C(O)c2ccccc21	SENP6 block 97.9, SENP8 block-2 92.1, SENP7 block 99.2 | SENP8 conf 87.0 | SENP6 conf 88.4 | SENP7 conf 100.2 | Casp3 select 94.2 | SENP luc ctr 61.2
CCCCN(C(=O)C(C)N1C(=O)c2ccccc2C1=O)c1c(N)n(CC(C)C)c(=O)[nH]c1=O (stereo unspecified)	none (no result: Platelet DG rel)
Cc1cc2nc(-c3cccnc3SCC(=O)NCc3ccco3)[nH]c2cc1C	SENP6 block 83.8, SENP8 block-2 74.5, SENP7 block 88.1 | SENP8 conf 90.7 | SENP6 conf 89.5 | SENP7 conf 97.8 | Casp3 select 90.3 | SENP luc ctr 85.7
COc1ccc(-c2nc(-c3ccncc3)no2)cc1	none (no result: SENP6 block, SENP8 block-2, SENP7 block)
NS(=O)(=O)c1ccc(CCNC(=O)c2coc3ccccc3c2=O)cc1	none
CCc1nnc(NC(=O)c2cc3ccccc3oc2=O)s1	none
O=c1[nH]c(N2CCOCC2)cc2ccccc12	SENP6 block 91.3, SENP8 block-2 87.1, SENP7 block 95.8 | SENP8 conf inactive | SENP6 conf 75.9 | SENP7 conf 60.9 | Casp3 select inactive | SENP luc ctr inactive
COc1cccc(C(=O)c2c(-c3ccccc3)ncc3cc(OC)c(OC)cc23)c1	none (no result: SENP6 block, SENP8 block-2, Platelet DG rel)
